Assay outcomes from PubChem.
TAAR1 agonist: agonists of human TAAR1; CHO RD-HGA16 TAAR1, Fluo-8 calcium fluorescence; vehicle wells 0%, saturating PEA agonist 100%; activation, % at 3 µM; 360,000 tested, 0.99% active; AID 624467;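 active = activation above the mean activation of all test compounds in the run plus 3 SD, cut at about 38% in these data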
Target sequence (Q96RJ0 whole entry, looked up): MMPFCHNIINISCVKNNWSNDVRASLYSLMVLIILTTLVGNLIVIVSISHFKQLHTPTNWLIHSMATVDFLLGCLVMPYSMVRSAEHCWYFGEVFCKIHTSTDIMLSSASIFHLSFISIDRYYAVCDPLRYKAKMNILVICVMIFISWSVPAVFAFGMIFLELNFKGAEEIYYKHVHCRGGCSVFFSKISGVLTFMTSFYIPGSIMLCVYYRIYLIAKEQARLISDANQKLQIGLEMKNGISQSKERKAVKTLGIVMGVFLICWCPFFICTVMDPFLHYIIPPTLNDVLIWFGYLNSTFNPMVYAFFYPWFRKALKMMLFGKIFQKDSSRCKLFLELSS
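Assay system – CHO-derived RD-HGA16 cells with stable Gα16 and human TAAR1 · Compound dosing – one-point dosing at 3 µM (nominal) · Incubation – 17-24 h seeding, 75 min 37 °C dye, 30 min RT · Measured by – kinetic Fluo-8 calcium fluorescence · Control set – DMSO vehicle as 0%, PEA at EC100 as 100% · Repeats – single well for each compound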
zfTRPN1 agonist: zebrafish TRPN1 (NompC) channel agonism; HEK293 zebrafish TRPN1-YFP, Fluo-8 calcium fluorescence; 100% = response to 87 µM carbachol; activation, % at 3 µM; 220,000 tested, 0.18% active;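 active = activation above its plate's cutoff, the mean activation of test wells on that plate plus 3 SD, cut at about 19% in these data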;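 note: 0% = DMSO alone and 100% = 87 µM carbachol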
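Control set: carbachol 87 µM as high control, DMSO as low control; system: HEK293 stable line with zebrafish TRPN1-YFP; read-out: % activation versus carbachol response; detection: intracellular calcium fluorescence with Fluo-8; doses: single test compound dose, 3 µM nominal, 0.3% DMSO; schedule: dye 1 h 37 °C plus 30 min RT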
TAAR1 antag: antagonists of human TAAR1 | 360,000 tested, 1.5% active | CHO RD-HGA16 TAAR1, Fluo-8 calcium fluorescence, antagonist | AID 624466 | inhibition, % at 3 µM | Q96RJ0;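 active = inhibition above a per-plate cutoff, the mean inhibition of test compounds on that plate plus 3 SD, cut at about 49% in these data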;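 note: 0% = DMSO plus EC80 beta-PEA response and 100% = DMSO alone without agonist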
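Test system: RD-HGA16 CHO cells with stable hTAAR1 and Gα16 / Probe or stimulus: EC80 β-phenethylamine stimulus / Times: seeding 17-24 h prior, 75-min 37 °C, 30-min RT dye loading / Detection: Fluo-8 calcium-sensitive fluorescence / Read-out basis: % inhibition scaled between DMSO and EC80 PEA controls / Repeats: singlicate, one well per test compound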
TRPML3 agonist: human mucolipin-3 channel agonism | HEK293 TRPML3-YFP, Fluo-8 calcium fluorescence; 100% = the carbachol control signal | activation, % at 3 µM | 220,000 tested, 0.29% active;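 active = activation above its plate's cutoff, the mean activation of the plate's test wells plus 3 SD, cut at about 12% in these data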;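 note: 0% = DMSO only wells and 100% = carbachol wells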
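Material: HEK293 cells stably carrying human TRPML3-YFP; compound dosing: single dose, 3 µM final nominal compound, 0.3% DMSO final; incubation: 1-h 37 °C dye load, 5-s basal, 120-s post-compound reads; technique: Fluo-8 intracellular calcium fluorescence, excitation 470-495 nm, emission 515-575 nm; read-out basis: percent activation from peak-to-basal fluorescence ratio, scaled between DMSO and carbachol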
GPR7 antagonist: blocks human GPR7 receptor signaling; P48145; GPR7-expressing cells, fluorescence antagonist assay; inhibition, % at 4.4 µM; 290,000 tested, 1.1% active; AID 1861; in the data active = inhibition above about 16%, passing the limit was not always enough;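 note: cells stimulated with the agonist NPW; 0% = agonist with vehicle and 100% = vehicle without agonist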
Target sequence (P48145 whole entry, looked up): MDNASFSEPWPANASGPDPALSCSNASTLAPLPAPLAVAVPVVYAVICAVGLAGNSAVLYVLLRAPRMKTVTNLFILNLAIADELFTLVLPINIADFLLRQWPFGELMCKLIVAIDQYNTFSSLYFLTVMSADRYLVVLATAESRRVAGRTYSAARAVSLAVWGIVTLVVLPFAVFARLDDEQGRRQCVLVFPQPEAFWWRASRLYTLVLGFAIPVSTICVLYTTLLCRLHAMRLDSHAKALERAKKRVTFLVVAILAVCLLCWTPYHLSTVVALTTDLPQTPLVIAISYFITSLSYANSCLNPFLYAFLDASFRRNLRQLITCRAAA
LANA-H2B inh: blocks KSHV LANA binding to histone H2A/H2B; Q9QR71; cell-free LANA-H2A/H2B peptide, fluorescence polarization; inhibition, % (no concentration beside the values); 320,000 tested, 0.6% active; in the data active = inhibition mostly above about 10%, no sharp cut-off; inactive = mostly below about 6.7%
TAAR1 ag conf: human TAAR1 agonism, confirmed | shares compounds with TAAR1 agonist | CHO RD-HGA16 TAAR1, Fluo-8 calcium fluorescence; scaled: DMSO 0%, maximal phenethylamine 100% | activation, % at 3 µM | 2,400 tested, 82% active;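 active = activation above a cutoff set at the run's mean compound activation plus 3 SD, cut at about 39% in these data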
Ga16 nonsel ag: counter-screen for TAAR1 agonists: nonselective agonists in parental cells; shares compounds with TAAR1 agonist; CHO-Ga16 parental, Fluo-8 calcium fluorescence; normalized to maximal ATP response, DMSO zero; activation, % at 3 µM; 2,400 tested, 50% active; AID 651787;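 active = activation above the run cutoff, the mean activation over all tested wells plus 3 SD, cut at about 12% in these data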;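 note: 0% = DMSO wells and 100% = maximal ATP response on the peak over basal ratio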
TAAR1 desensitize: human TAAR1 agonist that also desensitizes the receptor | shares compounds with TAAR1 agonist | CHO RD-HGA16 hTAAR1, Fluo-8 calcium, beta-PEA response inhibition | inhibition, % at 3 µM | 2,400 tested, 46% active | AID 651951;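 active = inhibition above the run cutoff, the mean inhibition of all test compounds plus 3 SD, cut at about 49% in these data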;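 note: beta-PEA stimulus applied at its EC80; loss of beta-PEA calcium signal after compound pretreatment read as receptor desensitization; 0% = DMSO with beta-PEA at EC80 and 100% = DMSO alone without agonist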
Ga16 nonsel ant: nonselective Ga16 antagonist in TAAR1 agonist counter-screen; shares compounds with TAAR1 agonist; CHO-Ga16 ATP-induced calcium, Fluo-8 fluorescence; inhibition, % at 3 µM; 2,400 tested, 39% active; AID 651952;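 active = inhibition above the plate's mean compound inhibition plus 3 SD, computed per plate, cut at about 22% in these data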;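 note: 0% = EC80 ATP with DMSO and 100% = DMSO wells without ATP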
* marks the source's active call; other numbers are inactive results; . = not tested or not shown. The list is not random: actives were taken first. Their share in the collection is about 3.4%.

SMILES	TAAR1 agonist	zfTRPN1 agonist	TAAR1 antag	TRPML3 agonist	GPR7 antagonist	LANA-H2B inh	TAAR1 ag conf	Ga16 nonsel ag	TAAR1 desensitize	Ga16 nonsel ant
Cc1cc(N/N=C/c2cccc(Cl)c2)nc(NCc2ccccc2)n1	24	-1	-7	-1	6	1	.	.	.	.
Cc1ccn2c(NCc3ccccc3)c(-c3cccc(SC4CCCCC4)c3)nc2c1	4	.	48	.	.	3	.	.	.	.
CC(=O)c1c(NCCc2ccccc2)nc(=S)n(-c2ccccc2)c1C	50*	0	12	0	-6	3	71*	18*	24	6
COc1cccc(/C=N/Nc2nc(Nc3ccccc3)nc(-n3nc(C)cc3C)n2)c1O	84*	3	76*	1	5	0	49*	47*	76*	63*
Cc1ccc(NS(=O)(=O)c2ccc(C(=O)N3CCC3)cc2)cc1	12	.	-18	.	.	1	.	.	.	.
C[C@@H]1OC(C2CCCCC2)N(C)[C@H]2C[C@H]3c4[nH]c5c(-c6ccccc6)cccc5c4CCN3C(=O)[C@@H]12 (some centres undefined)	1	.	34	.	.	.	.	.	.	.
O=c1cnnc(Nc2cccc(F)c2)[nH]1	64*	1	37	1	6	0	74*	0	48	12
CN1C(C(=O)NCCc2cccs2)CC2Cn3c(nc4cc(Cl)c(Cl)cc43)C21 (centres undefined)	69*	.	8	.	.	-6	83*	6	47	15
CCOc1ccc(S(=O)(=O)NCCCn2ccnc2)cc1	2	.	-8	.	-10	1	.	.	.	.
CCOC(=O)C1=CCN(S(=O)(=O)c2ccc(Cl)cc2)C1c1ccc(Cl)c(Cl)c1 (centres undefined)	3	.	12	.	.	.	.	.	.	.
Cc1ccc2nc3c(cc2c1)CN(Cc1ccco1)C(=NCC1CCCO1)S3 (centres undefined)	5	2	19	1	-1	-5	.	.	.	.
O=C(c1ccco1)N1N=C(c2cccs2)CC1c1ccco1 (centres undefined)	5	1	11	-1	-13	-1	.	.	.	.
CN(C(=O)CCc1nc(-c2ccccc2F)no1)c1ccccc1	45*	0	-19	1	-15	1	6	7	4	2
CCc1nc2ccc(C(=O)NCCCN3CCCC3=O)cn2c1N(CC)C(C)=O	3	.	-21	.	.	.	.	.	.	.
Cc1nc2cc[nH]n2c(=O)c1CCc1ccccc1	3	.	-17	.	.	.	.	.	.	.
CC(=O)c1c(C)[nH]c(C(=O)OCC(=O)Nc2cc(S(=O)(=O)N3CCCC3)ccc2Cl)c1C	37	2	13	1	-7	1	.	.	.	.
COC(=O)C1=C(C)N(Cc2cccc(C(F)(F)F)c2)C(=NCc2ccc(OC)cc2)NC1c1ccccc1 (centres undefined)	51*	.	59*	.	.	.	38*	25*	32	45*
COc1ccc(OC)c(/C=C2/Sc3ccccc3C2=O)c1	74*	13	61*	7	-3	-1	23	29*	45	50*
CCC1Nc2ccccc2-c2nnc(SC)nc2O1 (centres undefined)	1	1	8	0	-6	3	.	.	.	.
CCCC[C@@H]1CNCCN1CCc1cccc(F)c1	62*	.	2	.	.	-4	75*	9	46	10
COc1ccc2cc(C(=O)N/N=C/c3sc4ccccc4c3O)ccc2c1	108*	14	28	9	-5	-7	49*	57*	44	53*
O=C1CN(C(=O)c2ccccc2F)C(c2ccc(F)cc2)c2cc(Br)ccc2N1 (centres undefined)	8	.	14	.	-9	-1	.	.	.	.
CCOC(=O)c1c(C)[nH]c(C)c1S(=O)(=O)N1c2ccccc2CC1C (centres undefined)	49*	.	-16	.	-10	0	25	6	0	-4
CCOc1ccc(/C=N/NC(=O)c2nnn(-c3nonc3N)c2-c2ccc(OCC)cc2)cc1	66*	0	-15	0	-12	9	57*	26*	9	14
Cn1cc(CN2CCc3ccccc3C2)c2ccccc21	67*	0	21	0	1	3	85*	1	41	4
SMILES	TAAR1 agonist	zfTRPN1 agonist	TAAR1 antag	TRPML3 agonist	GPR7 antagonist	LANA-H2B inh	TAAR1 ag conf	Ga16 nonsel ag	TAAR1 desensitize	Ga16 nonsel ant
Cc1nn(CC(=O)NCCc2cccs2)c(=O)c2cc3ccccc3n12	48*	.	-5	.	-5	-3	38*	-1	1	5
Cc1ccccc1S(=O)(=O)N1CCCc2nc(-c3ccc(F)cc3)ccc21	5	.	19	.	.	.	.	.	.	.
CC(C)=NNc1nc2c(c(=O)[nH]c(=O)n2C)n1CCc1ccccc1	47*	-1	-13	0	3	5	37	2	3	18
Cc1ccc(Nc2nc(N)c3ccccc3n2)cc1C	68*	.	6	.	0	-10	67*	2	54*	3
CC(C)CC(N)c1csc(NC(=O)C(c2ccccc2)c2ccccc2)n1 (centres undefined)	75*	.	66*	.	.	.	75*	34*	73*	50*
Cc1cc(N2CCN(CC(C)(C)O)C[C@H]2C)ccc1N1CCN(CC(C)(C)O)[C@H](C)C1	1	.	-11	.	.	.	.	.	.	.
O=C(O)/C=C/C(=O)NCCCc1ccccc1	74*	-1	34	1	-4	2	103*	2	78*	-2
Cc1ccc(C(=O)O/N=C(\N)Cc2cccc3ccccc23)cc1	57*	.	40	.	5	0	52*	-1	11	-1
c1ccc(COc2ccc(OCCCNC3CCCC3)cc2)cc1	53*	1	3	2	12	-2	79*	24*	49*	20
CCN(CC)c1ccc(/C=C(\C#N)C(=O)c2ccc(Br)cc2)cc1	215*	10	91*	6	9	-15	315*	325*	105*	103*
CCc1ccc(OCC(=O)NNC(=O)C2CCN(c3ncnc4sc(C)c(C)c34)CC2)cc1	6	.	30	.	.	3	.	.	.	.
COc1ccccc1NC(=O)C1CCCN(c2nc(C)cc(C)n2)C1 (centres undefined)	1	6	-27	-1	1	-4	.	.	.	.
COC(=O)C1=C(C)N(Cc2cccc(C(F)(F)F)c2)C(=NCC2CC2)NC1c1cccc(C(F)(F)F)c1 (centres undefined)	50*	.	56*	.	.	.	53*	26*	54*	44*
Cc1nn(-c2ccccc2)c(N2CCCC2)c1/C=N/NC(=O)c1cc(-c2ccccc2)nc2ccccc12	6	-1	38	1	-13	-1	.	.	.	.
